IDH1 mut inh – IDH1 R132H (human) inhibition | IDH1 R132H reductase, diaphorase/resazurin fluorescence, 60 min | inhibition, % at 10 µM | hit rate 0.18% among 70,000 | AID 624101 | O75874; in the data active means inhibition above about 34%; inconclusive means no clear call, values can overlap the other calls; inactive means below about 11%;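 further: 0% = DMSO and 100% = no enzyme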
KDM4C inh – inhibitors of human demethylase GASC-1 KDM4C; Q9H3R0; GST-KDM4C 2-372, H3K9me3 peptide, LANCE TR-FRET; inhibition, % at 12.5 µM; hit rate 0.15% among 96,000; AID 720574;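 active means mean replicate inhibition above about 25%, with at least 55% of replicates also reaching it, limit read from the data, passing the limit was not always enough; inconclusive means only one of those two conditions met; inactive means neither condition met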
Target sequence (Q9H3R0 2-372 limits assumed): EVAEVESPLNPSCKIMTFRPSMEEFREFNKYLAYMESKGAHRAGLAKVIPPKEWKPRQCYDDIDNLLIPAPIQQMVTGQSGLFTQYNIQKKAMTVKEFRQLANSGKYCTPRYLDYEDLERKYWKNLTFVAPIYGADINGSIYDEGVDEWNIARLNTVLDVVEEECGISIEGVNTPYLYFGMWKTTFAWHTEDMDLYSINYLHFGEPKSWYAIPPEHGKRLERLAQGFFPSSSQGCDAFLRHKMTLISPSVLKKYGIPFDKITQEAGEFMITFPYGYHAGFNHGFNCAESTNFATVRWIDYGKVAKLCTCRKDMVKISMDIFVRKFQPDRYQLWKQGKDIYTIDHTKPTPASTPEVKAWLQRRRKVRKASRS
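Test system – GST-tagged GASC-1 (JMJD2C) catalytic fragment, aa 2-372 · Medium – HEPES buffer, pH 7.5, plus ascorbate · Reagent – H3K9me3 peptide with Fe(II)/2OG · Compound – one test concentration per compound · Timing – 30 min reaction, 60 min detection, RT · Technique – TR-FRET with Eu antibody and ULight streptavidin, EDTA stop · Read-out basis – inhibition from TR-FRET ratio decrease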
T cruzi growth-1 – T. cruzi proliferation inhibition. T. cruzi beta-gal in NIH3T3, GalScreen luminescence, 90 h. inhibition, % at 8.34 µM. hit rate 5.9% among 77,000. AID 624255;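 active means mean inhibition above about 93%, with at least 55% of replicates each passing it, limit read from the data, passing the limit was not always enough; inconclusive means only one of those two conditions holds; inactive means neither condition holds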
T cruzi growth-2 – blocks T. cruzi growth in NIH3T3 host cells | shares compounds with T cruzi growth-1 | T. cruzi beta-gal in NIH3T3, GalScreen luminescence, 90 h | inhibition, % at 8.35 µM | hit rate 72% among 5,600 | AID 651739;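 active means mean replicate inhibition above about 95% and at least 55% of replicates individually reaching it, limit read from the data; inconclusive means only one of the two criteria is met; inactive means neither criterion is met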
T cruzi growth-3 – Trypanosoma cruzi proliferation inhibition; T. cruzi beta-gal in NIH3T3, GalScreen luminescence, 90 h; shares compounds with T cruzi growth-1; inhibition, % at 2.09 µM; hit rate 21% among 5,600;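 active means mean inhibition above about 95%, with at least 55% of replicates also reaching it, limit read from the data; inconclusive means meets just one of the two conditions; inactive means meets neither condition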;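 further: plate controls were neutral control median for no effect and positive control median for full effect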
3T3 cytotox – cytotoxicity in mouse NIH/3T3 fibroblasts. shares compounds with T cruzi growth-1. cytotoxicity (signal decrease), % at 8.35 µM. AID 651742. hit rate 14% among 5,600. NIH/3T3 viability, CellTiter-Glo ATP luminescence, 90 h;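 active means mean signal decrease across replicates above about 35% based on untreated-well scatter, with enough replicates individually passing, limit read from the data; inconclusive means no rule stated though some were filed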;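 further: 0% = median of neutral control wells and 100% = median of positive control wells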
NIH3T3 tox 2 – NIH/3T3 (mouse) viability loss; AID 651744; hit rate 56% among 5,600; NIH/3T3 viability, CellTiter-Glo ATP luminescence, 90 h; shares compounds with T cruzi growth-1; inhibition, % at 24.9 µM;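 active means mean loss of cell viability signal at or above a set limit, and enough replicates individually reaching it; inconclusive means meets only the mean limit or only the replicate share; inactive means meets neither condition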;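 further: 0% = median of neutral control wells and 100% = median of positive control wells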
Starred values were filed as active, the others as inactive; ? = inconclusive; / = no result shown. Shown is part of a subset that was picked to be rich in hits.

SMILES | IDH1 mut inh | KDM4C inh | T cruzi growth-1 | T cruzi growth-2 | T cruzi growth-3 | 3T3 cytotox | NIH3T3 tox 2
Cc1cc(OCC(=O)Nc2ccccc2C(=O)NC2CCCCC2)ccc1Br | 0 | / | / | / | / | / | /
O=C(C1CCOCC1)N1CC[C@@H]2[C@H]1c1cc(-c3cccc(F)c3)ccc1N[C@@H]2CO | / | -1 | 49 | / | / | / | /
COc1ccccc1NC(=O)CSC1CC(=O)N(c2ccc(F)cc2)C1=O (centres undefined) | 0 | / | / | / | / | / | /
C[C@@H]1CN([C@@H](C)CO)C(=O)Cc2cc(NC(=O)Nc3cccc4ccccc34)ccc2O[C@H]1CN(C)Cc1ccc(Oc2ccccc2)cc1 | 0 | -3 | ? | 105* | 107* | 21 | 21
C[C@@H]1CCCCO[C@H](CN(C)Cc2ccccc2)[C@H](C)CN([C@H](C)CO)C(=O)c2cc(NC(=O)Nc3cccc4ccccc34)ccc2O1 | -1 | 0 | / | / | / | / | /
CCCC#Cc1ccc2c(c1)O[C@H](CN(C)C(=O)CC1CC1)[C@@H](C)CN([C@@H](C)CO)S2(=O)=O | -4 | -1 | 111* | 104* | 70 | 8 | 48*
C/C=C/c1cnc2c(c1)C(=O)N([C@@H](C)CO)C[C@H](C)[C@@H](CN(C)Cc1ccc(F)cc1)O2 | 0 | 7 | 37 | / | / | / | /
O=C(CCCCCC(=O)N/N=C/c1cccnc1Br)NO | 0 | / | / | / | / | / | /
COc1cc(NC(=O)CN(C)S(=O)(=O)c2ccc(C)cc2)c(OC)cc1Cl | 0 | / | / | / | / | / | /
NC(=O)CN(Cc1ccc(Cl)c(Cl)c1)S(=O)(=O)c1ccc(Br)cc1 | 0 | / | / | / | / | / | /
C/C=C/c1ccc([C@@H]2[C@@H](CO)N(c3nc(CC)cs3)[C@H]2C#N)cc1 | / | -1 | 81 | / | / | / | /
O=C(NCC[C@H]1CC[C@H](NC(=O)c2ccncc2)[C@H](CO)O1)Nc1ccc(Cl)cc1 | 0 | -1 | -36 | / | / | / | /
OC[C@@H]1[C@@H](c2ccc(C#Cc3ccccc3)cc2)[C@H]2CN(Cc3cncnc3)CCCCN12 | / | -1 | 70 | / | / | / | /
Cc1ccccc1S(=O)(=O)N1[C@H](CO)[C@@H](c2ccc(C#CC3CC3)cc2)[C@@H]1C#N | / | 1 | 89 | / | / | / | /
O=S(=O)(c1ccccc1)N1CCCCN2[C@H](CO)[C@@H](c3ccc(C#Cc4ccccc4)cc3)[C@@H]2C1 | / | / | 83 | / | / | / | /
C[C@@H]1CN([C@@H](C)CO)C(=O)c2cc(NC(=O)NC3CCCCC3)ccc2O[C@H]1CN(C)Cc1ccc(Cl)c(Cl)c1 | 6 | 0 | ? | 111* | 43 | 8 | 3
COc1ccc(CN2C[C@@H](C)[C@H](OC)CN(C)C(=O)c3ccc(NC(=O)c4nc5ccccc5s4)cc3OC[C@@H]2C)cc1 | 0 | 0 | 102* | 115* | 79 | -3 | -38
CC1(C)C(=O)N=C2c3ccccc3C(=O)C(=O)C21 (centres undefined) | 1 | / | / | / | / | / | /
CS(=O)(=O)N1[C@H](CO)[C@@H](c2ccc(C#CC3CCCCC3)cc2)[C@@H]1C#N | / | 0 | 93 | / | / | / | /
O=C(COc1ccc(Br)cc1Cl)Nc1ccccc1CO | 0 | / | / | / | / | / | /
O=C(NCCN1CCCCC1)[C@@H]1N[C@@H]2c3ccc(-c4ccncc4)c(=O)n3C[C@@H]2[C@H]1CO | / | -1 | 101* | -17 | -11 | -9 | -26
C[C@@H]1CN([C@H](C)CO)S(=O)(=O)c2ccc(-c3ccccc3F)cc2O[C@@H]1CN(C)Cc1ccncc1 | 17 | -1 | 110* | 101* | 77 | 35* | 77*
C[C@@H]1CCCCO[C@@H](CN(C)C(=O)Nc2ccc(C(F)(F)F)cc2)[C@H](C)CN([C@H](C)CO)C(=O)c2cc(NC(=O)NC3CCCCC3)ccc2O1 | 2 | 11 | 117* | 104* | 109* | -17 | -17
COc1ccccc1NC(=O)N1CCCCN2[C@H](CO)[C@H](c3ccc(-c4ccccc4)cc3)[C@@H]2C1 | / | / | 111* | 105* | 93 | 18 | 32*
COc1ccc(NC(=O)Nc2ccc3c(c2)C(=O)N([C@@H](C)CO)C[C@@H](C)[C@H](CN(C)CC2CCCCC2)OCCCC[C@@H](C)O3)cc1 | / | 0 | ? | 98* | 59 | 15 | 104*
CC(=O)CCCCCCCc1[nH]c2ccccc2c(=O)c1O[C@@H]1O[C@H](CO)[C@@H](O)[C@H](O)[C@H]1O | 0 | / | / | / | / | / | /
CN(C)C(=O)c1ccc(-c2ccc3c(c2)[C@H]2[C@H](CCN2C(=O)c2ccccc2F)[C@@H](CO)N3)cc1 | / | -2 | 53 | / | / | / | /
